According to ChEMBL document CHEMBL2016463, “A Novel (18)F-Labeled Imidazo[2,1-b]benzothiazole (IBT) for High-Contrast PET Imaging of β-Amyloid Plaques” (ACS Med Chem Lett, 2011):
One block for each compound: values may come before it. Activity calls are given as the source filed them. The rule behind the calls is not given here.

How the values were obtained:
[1] = Metabolic stability in Balb-C mouse blood at 21 to 32 MBq, iv after 30 mins by gamma counting; type: ADME, organism-based; conditions: read-out: Stability
Method in brief: (§1)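 Balb-C mice were sampled for blood and brain tissue at 10 and 30 min pi. Radioactivity speciation is given as % intact tracer.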

[2] = Metabolic stability in Balb-C mouse blood at 21 to 32 MBq, iv after 10 mins by gamma counting; type: ADME, organism-based; conditions: read-out: Stability; method in brief: as §1
[3] = Metabolic stability in Balb-C mouse brain at 21 to 32 MBq, iv after 10 mins by gamma counting; type: ADME, organism-based; conditions: read-out: Stability; method in brief: as §1
Cortex [4] = test: Drug uptake in APP/PS1 Alzheimer's disease mouse brain cortex at 13.5 MBq at 45 mins postinjection by uPET/CT analysis relative to control; type: ADME, organism-based; conditions: in vivo, 0.75 h
Method in brief: (§2)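 Multimodal study of one 25-month-old APP/PS1 Tg mouse, with a 28-month-old control. Tail-vein coinjection of 18F tracer plus [3H]-reference: 13.5 + 4.0 MBq (Tg) or 10.0 + 3.7 MBq (control). Mice underwent µPET/CT for 45 min in list mode and were killed at 45 min. Ex vivo work included regional brain biodistribution and dual-label (3H/18F) digital autoradiography on 12 µm axial sections.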

[5] = molecular target: T1, Amyloid-beta precursor protein (Homo sapiens, UniProt P05067); test: Displacement of [3H]Pittsburgh compound B from human Abeta1-40 after 3 hrs by liquid scintillation counting
T1 sequence (P05067 whole entry): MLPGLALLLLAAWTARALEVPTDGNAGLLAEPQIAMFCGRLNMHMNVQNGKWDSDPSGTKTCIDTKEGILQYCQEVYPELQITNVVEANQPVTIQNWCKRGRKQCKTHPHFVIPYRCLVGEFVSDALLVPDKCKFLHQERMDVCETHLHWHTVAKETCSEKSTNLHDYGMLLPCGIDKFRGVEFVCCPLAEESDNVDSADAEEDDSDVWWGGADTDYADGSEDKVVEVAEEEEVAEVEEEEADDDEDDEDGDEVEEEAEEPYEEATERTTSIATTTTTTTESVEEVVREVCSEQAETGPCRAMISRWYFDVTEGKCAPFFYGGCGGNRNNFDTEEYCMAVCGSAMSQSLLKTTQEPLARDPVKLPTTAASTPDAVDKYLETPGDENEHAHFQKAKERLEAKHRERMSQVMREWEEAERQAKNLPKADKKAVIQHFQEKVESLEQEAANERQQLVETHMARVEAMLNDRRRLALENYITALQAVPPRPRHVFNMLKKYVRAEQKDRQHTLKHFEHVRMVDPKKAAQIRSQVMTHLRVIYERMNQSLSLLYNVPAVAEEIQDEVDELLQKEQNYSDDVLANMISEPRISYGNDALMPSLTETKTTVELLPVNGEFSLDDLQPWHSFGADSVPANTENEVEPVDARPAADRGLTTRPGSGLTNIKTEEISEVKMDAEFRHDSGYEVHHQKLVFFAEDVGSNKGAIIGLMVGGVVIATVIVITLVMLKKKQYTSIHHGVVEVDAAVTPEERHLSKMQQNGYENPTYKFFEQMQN

[6] = Metabolic stability in Balb-C mouse brain at 21 to 32 MBq, iv after 30 mins by gamma counting; type: ADME, organism-based; conditions: read-out: Stability; method in brief: as §1
Brain [7] = test: Drug uptake in APP/PS1 Alzheimer's disease mouse brain cortex at 11.7 +/- 4.1 MBq at 36 to 45 mins postinjection by uPET analysis relative to control; type: ADME, organism-based; conditions: in vivo
Method in brief: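 APP/PS1 (homozygous) Tg mice, 24.0 ± 0.4 months old (n = 7), and age-matched C57B6/J controls, 25 ± 2 months old (n = 3). Each mouse got a single bolus of 18F tracer: 11.7 ± 4.1 MBq for Tg, 11.5 ± 3.4 MBq for controls. Images are µPET frames summed over 36–45 min pi, with CT overlaid on an MRI template. Cortical and cerebellar VOI TACs and cortex/cerebellum ratios were derived.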

Brain [8] = test: Drug uptake in Balb-C mouse brain at 4 to 6 MBq, iv after 5 mins by gamma counting relative to [11C]Pittsburgh compound B; type: ADME, organism-based; conditions: in vivo
Method in brief: (§3)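 Male Balb-C mice received tracer or [11C] reference. Brain uptake was measured at 5 and 30 min pi and reported as mean ± SD, n ≥ 4.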

[9] = molecular target: T1, Amyloid-beta precursor protein; test: Displacement of [3H]Pittsburgh compound B from human Abeta1-42 after 3 hrs by liquid scintillation counting
Cortex [10] = test: Drug uptake in APP/PS1 Alzheimer's disease mouse brain cortex at 13.5 MBq at 45 mins postinjection by dual label autoradiography relative to control; type: ADME, organism-based; conditions: in vivo, 0.75 h; method in brief: as §2
Brain [11] = test: Drug uptake in Balb-C mouse brain at 4 to 6 MBq, iv after 30 mins by gamma counting relative to [11C]Pittsburgh compound B; type: ADME, organism-based; conditions: in vivo, 0.5 h; method in brief: as §3
Brain [12] = test: Ratio of drug uptake in Alzheimer's disease patient brain to healthy human brain; type: ADME, tissue-based; conditions: in vivo
Cortex [13] = test: Binding affinity to amyloid beta plaque in APP/PS1 Alzheimer's disease mouse brain cortex at 13.5 MBq after 45 mins postinjection by immunohistochemistry analysis relative to control; type: functional, organism-based; design: dose or concentration left out as unconfirmed; conditions: tested as the 18F-labelled form
Cortex [14] = test: Binding affinity to amyloid beta plaque in APP/PS1 Alzheimer's disease mouse brain cortex at 4 MBq after 45 mins postinjection by immunohistochemistry analysis relative to control; type: functional, organism-based; design: dose or concentration left out as unconfirmed; conditions: tested as the 3H-labelled form
Cortex [15] = test: Drug uptake in APP/PS1 Alzheimer's disease mouse brain cortex at 4 MBq at 45 mins postinjection by uPET/CT analysis relative to control; type: ADME, organism-based; conditions: in vivo, 0.75 h; method in brief: as §2
Cortex [16] = test: Drug uptake in APP/PS1 Alzheimer's disease mouse brain cortex at 4 MBq at 45 mins postinjection by dual label autoradiography relative to control; type: ADME, organism-based; conditions: in vivo, 0.75 h; method in brief: as §2

SMILES: CNc1ccc(-c2cn3c(n2)sc2cc(OCC[18F])ccc23)cc1
remaining at 0.5 h [1]: 5% | remaining at 10 min [2]: 12% | remaining at 10 min [3]: 92% | Drug uptake (Cortex [4]): Active | Ki [5]: 2.1 nM | remaining at 0.5 h [6]: 88% | Drug uptake (Brain [7]): Active | Drug uptake (Brain [8]): Active | Ki [9]: 3.2 nM | Drug uptake (Cortex [10]): Active | Drug uptake (Brain [11]): Active

SMILES: CC(=C(C#N)C#N)c1ccc2cc(N(C)CC[18F])ccc2c1
Ratio (Brain [12]): 1.3

SMILES: CNc1ccc(/C=C/c2ccc(OCCOCCOCC[18F])cc2)cc1 [FLORBETABEN F18]
Ratio (Brain [12]): 1.5

SMILES: CNc1ccc(-c2cn3c(n2)sc2cc(OCCF)ccc23)cc1
Activity (Cortex [13]): Active

SMILES: [3H]Oc1ccc2nc(-c3ccc(NC)cc3)sc2c1
Drug uptake (Cortex [15]): Active | Drug uptake (Cortex [16]): Active

Second part, the compound after the results:

Drug uptake (Brain [8]): Active | Drug uptake (Brain [11]): Active
SMILES: [11CH3]Nc1ccc(-c2nc3ccc(O)cc3s2)cc1 [PITTSBURGH COMPOUND B]

Activity (Cortex [14]): Active
SMILES: CNc1ccc(-c2nc3ccc(O)cc3s2)cc1
